Test results from ChEMBL document CHEMBL1147862, “Studies on synthesis and pharmacological activities of 3,6-disubstituted-1,2,4-triazolo[3,4-b]-1,3,4-thiadiazoles and their dihydro analogues” (2007).

Tests used:
Format in all cases: functional
Candida albicans [1] = test: Antifungal activity against Candida albicans at 20 ug/ml by paper disc method; settings: read-out: IZ
Rattus norvegicus [2] = test: Antiinflammatory activity in Wistar Albino rat assessed as inhibition of carrageenan-induced paw oedema at 20 mg/kg after 4 hrs relative to control
Method in brief: (§1)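 Wistar albino rats, 150–200 g, six per group, dosed orally with a 20 mg/kg suspension; control gets 0.1 ml 1% gum acacia. After 30 min, 0.1 ml 1% carrageenan in saline is injected subplantar into the right hind paw. Paw volume is read by plethysmograph at 0–4 h. Inhibition = 100(1 − Vtest/Vcontrol) on mean volume increase.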

Bacillus subtilis [3] = test: Antibacterial activity against Bacillus subtilis at 20 ug/ml by agar plate diffusion technique; settings: read-out: IZ
Aspergillus niger [4] = test: Antifungal activity against Aspergillus niger at 20 ug/ml by paper disc method; settings: read-out: IZ
Staphylococcus aureus [5] = test: Antibacterial activity against Staphylococcus aureus at 10 ug/ml by agar plate diffusion technique; settings: read-out: IZ
Rattus norvegicus [6] = test: Antiinflammatory activity in Wistar Albino rat assessed as inhibition of carrageenan-induced paw oedema at 20 mg/kg after 3 hrs relative to control; method in brief: as §1
Bacillus subtilis [7] = test: Antibacterial activity against Bacillus subtilis at 10 ug/ml by agar plate diffusion technique; settings: read-out: IZ
Staphylococcus aureus [8] = test: Antibacterial activity against Staphylococcus aureus at 20 ug/ml by agar plate diffusion technique; settings: read-out: IZ
Staphylococcus aureus [9] = test: Antibacterial activity against Staphylococcus aureus at 30 ug/ml by agar plate diffusion technique; settings: read-out: IZ
Mus musculus [10] = test: Analgesic activity in Swiss mouse assessed as increase in reaction time at 20 mg/kg, po after 60 mins by Eddy's hot plate technique
Method in brief: (§2)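 Swiss mice of either sex, 25–35 g, placed one at a time on a hot plate held at 55 °C. End point is paw licking or jumping, whichever comes first, with a 15 s cut-off to avoid paw injury. Reaction time is recorded and reported as percent increase in reaction time.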

Candida albicans [11] = test: Antifungal activity against Candida albicans at 10 ug/ml by paper disc method; settings: read-out: IZ
Pseudomonas aeruginosa [12] = test: Antibacterial activity against Pseudomonas aeruginosa at 20 ug/ml by agar plate diffusion technique; settings: read-out: IZ
Mus musculus [13] = test: Analgesic activity in Swiss mouse assessed as increase in reaction time at 20 mg/kg, po after 90 mins by Eddy's hot plate technique; method in brief: as §2
Pseudomonas aeruginosa [14] = test: Antibacterial activity against Pseudomonas aeruginosa at 10 ug/ml by agar plate diffusion technique; settings: read-out: IZ
Candida albicans [15] = test: Antifungal activity against Candida albicans at 30 ug/ml by paper disc method; settings: read-out: IZ
Rattus norvegicus [16] = test: Antiinflammatory activity in Wistar Albino rat assessed as inhibition of carrageenan-induced paw oedema at 20 mg/kg after 2 hrs relative to control; method in brief: as §1
Pseudomonas aeruginosa [17] = test: Antibacterial activity against Pseudomonas aeruginosa at 30 ug/ml by agar plate diffusion technique; settings: read-out: IZ
Mus musculus [18] = test: Analgesic activity in Swiss mouse assessed as increase in reaction time at 20 mg/kg, po after 30 mins by Eddy's hot plate technique; method in brief: as §2
Aspergillus niger [19] = test: Antifungal activity against Aspergillus niger at 30 ug/ml by paper disc method; settings: read-out: IZ
Aspergillus niger [20] = test: Antifungal activity against Aspergillus niger at 10 ug/ml by paper disc method; settings: read-out: IZ
Escherichia coli [21] = test: Antibacterial activity against Escherichia coli at 10 ug/ml by agar plate diffusion technique; settings: read-out: IZ
Bacillus subtilis [22] = test: Antibacterial activity against Bacillus subtilis at 30 ug/ml by agar plate diffusion technique; settings: read-out: IZ
Rattus norvegicus [23] = test: Antiinflammatory activity in Wistar Albino rat assessed as inhibition of carrageenan-induced paw oedema at 20 mg/kg after 1 hr relative to control; method in brief: as §1
Escherichia coli [24] = test: Antibacterial activity against Escherichia coli at 30 ug/ml by agar plate diffusion technique; settings: read-out: IZ
Escherichia coli [25] = test: Antibacterial activity against Escherichia coli at 20 ug/ml by agar plate diffusion technique; settings: read-out: IZ

| SMILES | zone of inhibition at 20 µg/mL (Candida albicans [1]) | inhibition in vivo at 20 mg/kg (Rattus norvegicus [2]) | zone of inhibition at 20 µg/mL (Bacillus subtilis [3]) | zone of inhibition at 20 µg/mL (Aspergillus niger [4]) | zone of inhibition at 10 µg/mL (Staphylococcus aureus [5]) | inhibition in vivo at 20 mg/kg (Rattus norvegicus [6]) | zone of inhibition at 10 µg/mL (Bacillus subtilis [7]) | zone of inhibition at 20 µg/mL (Staphylococcus aureus [8]) | zone of inhibition at 30 µg/mL (Staphylococcus aureus [9]) | Activity (Mus musculus [10]) | zone of inhibition at 10 µg/mL (Candida albicans [11]) | zone of inhibition at 20 µg/mL (Pseudomonas aeruginosa [12]) | Activity (Mus musculus [13]) | zone of inhibition at 10 µg/mL (Pseudomonas aeruginosa [14]) | zone of inhibition at 30 µg/mL (Candida albicans [15]) | inhibition in vivo at 20 mg/kg (Rattus norvegicus [16]) | zone of inhibition at 30 µg/mL (Pseudomonas aeruginosa [17]) | Activity (Mus musculus [18]) | zone of inhibition at 30 µg/mL (Aspergillus niger [19]) | zone of inhibition at 10 µg/mL (Aspergillus niger [20]) | further results |
| --- | --- | --- | --- | --- | --- | --- | --- | --- | --- | --- | --- | --- | --- | --- | --- | --- | --- | --- | --- | --- | --- |
| COc1ccc(Cl)c(-c2nnc3sc(Cc4c(C)[nH]c5ccc(OC)cc45)nn23)c1 | 8.72 mm | 32.7% | 7.18 mm | 8.24 mm | 4.17 mm | 26.1% | 4.12 mm | 8.12 mm | 12.1 mm | 28.54% | 4.35 mm | 7.92 mm | 35.24% | 4.15 mm | 11.7 mm | 20% | 12.4 mm | 19.48% | 12.3 mm | 4.56 mm | zone of inhibition at 10 µg/mL (Escherichia coli [21]): 4.26 mm; zone of inhibition at 30 µg/mL (Bacillus subtilis [22]): 11.9 mm; inhibition in vivo at 20 mg/kg (Rattus norvegicus [23]): 11.3%; zone of inhibition at 30 µg/mL (Escherichia coli [24]): 12.3 mm; zone of inhibition at 20 µg/mL (Escherichia coli [25]): 7.28 mm |
| COc1ccc2[nH]cc(Cc3nn4c(Cc5ccc(OC)c(OC)c5)nnc4s3)c2c1 | 8.3 mm | 29.6% | 8.18 mm | 8.1 mm | 4.82 mm | 19.1% | 4.92 mm | 8.39 mm | 13.6 mm | 19.06% | 4.12 mm | 8.42 mm | 28.32% | 4.9 mm | 10 mm | 11.6% | 12.3 mm | 11.92% | 10.4 mm | 4.24 mm | zone of inhibition at 10 µg/mL (Escherichia coli [21]): 4.72 mm; zone of inhibition at 30 µg/mL (Bacillus subtilis [22]): 13.7 mm; inhibition in vivo at 20 mg/kg (Rattus norvegicus [23]): 4.11%; zone of inhibition at 30 µg/mL (Escherichia coli [24]): 12.9 mm; zone of inhibition at 20 µg/mL (Escherichia coli [25]): 8.49 mm |
| Cc1occc1-c1nnc2sc(-c3ccnc4ccccc34)nn12 | 11 mm | 23.4% | 14.1 mm | 12 mm | 8.16 mm | 20.3% | 8.14 mm | 14.1 mm | 19.1 mm | 10.24% | 5.78 mm | 14.2 mm | 19.24% | 8.17 mm | 19.2 mm | 17.1% | 19.1 mm | 5.62% | 19.6 mm | 6.14 mm | zone of inhibition at 10 µg/mL (Escherichia coli [21]): 8.74 mm; zone of inhibition at 30 µg/mL (Bacillus subtilis [22]): 19.8 mm; inhibition in vivo at 20 mg/kg (Rattus norvegicus [23]): 12.5%; zone of inhibition at 30 µg/mL (Escherichia coli [24]): 19.4 mm; zone of inhibition at 20 µg/mL (Escherichia coli [25]): 15.3 mm |
| COc1ccc(Cc2nnc3sc(-c4ccnc(Cl)c4)nn23)cc1OC | 12.9 mm | 24.2% | 13.9 mm | 13 mm | 7.05 mm | 22.5% | 7.19 mm | 13.6 mm | 18.1 mm | 12.55% | 6.82 mm | 12.2 mm | 23.89% | 6.93 mm | 19.4 mm | 13.2% | 19.4 mm | 6.24% | 18.4 mm | 7.23 mm | zone of inhibition at 10 µg/mL (Escherichia coli [21]): 6.72 mm; zone of inhibition at 30 µg/mL (Bacillus subtilis [22]): 18.9 mm; inhibition in vivo at 20 mg/kg (Rattus norvegicus [23]): 11.2%; zone of inhibition at 30 µg/mL (Escherichia coli [24]): 19.7 mm; zone of inhibition at 20 µg/mL (Escherichia coli [25]): 12.8 mm |
| Cc1occc1-c1nnc2sc(-c3cc(-c4ccccc4)nc4ccccc34)nn12 | 14.8 mm | 24.4% | 11.8 mm | 11 mm | 6.18 mm | 16.4% | 6.16 mm | 12.7 mm | 17.5 mm | 14.48% | 6.27 mm | 12 mm | 21.1% | 7.12 mm | 19.4 mm | 14.5% | 17.3 mm | 4.86% | 17.7 mm | 5.92 mm | zone of inhibition at 10 µg/mL (Escherichia coli [21]): 7.64 mm; zone of inhibition at 30 µg/mL (Bacillus subtilis [22]): 16.9 mm; inhibition in vivo at 20 mg/kg (Rattus norvegicus [23]): 11.8%; zone of inhibition at 30 µg/mL (Escherichia coli [24]): 17.4 mm; zone of inhibition at 20 µg/mL (Escherichia coli [25]): 13.2 mm |
| COc1ccc(Cl)c(-c2nnc3sc(-c4ccnc(Cl)c4)nn23)c1 | 13.7 mm | 27.2% | 13.8 mm | 11.8 mm | 6.98 mm | 23.5% | 7.12 mm | 13.7 mm | 18.6 mm | 17.45% | 7.14 mm | 12.5 mm | 23% | 7.02 mm | 19.3 mm | 20.1% | 19.1 mm | 7.14% | 18.4 mm | 6.64 mm | zone of inhibition at 10 µg/mL (Escherichia coli [21]): 6.39 mm; zone of inhibition at 30 µg/mL (Bacillus subtilis [22]): 18.6 mm; inhibition in vivo at 20 mg/kg (Rattus norvegicus [23]): 14.4%; zone of inhibition at 30 µg/mL (Escherichia coli [24]): 19.2 mm; zone of inhibition at 20 µg/mL (Escherichia coli [25]): 12.2 mm |
| COc1ccc(Cl)c(-c2nnc3sc(-c4ccnc5ccccc45)nn23)c1 | 13.9 mm | 20.9% | 13.1 mm | 12.8 mm | 7.21 mm | 18.6% | 7.68 mm | 13.2 mm | 18.1 mm | 17.24% | 6.48 mm | 13.3 mm | 23.84% | 7.82 mm | 18 mm | 14.3% | 18.7 mm | 7.69% | 19.1 mm | 6.4 mm | zone of inhibition at 10 µg/mL (Escherichia coli [21]): 8.28 mm; zone of inhibition at 30 µg/mL (Bacillus subtilis [22]): 18.8 mm; inhibition in vivo at 20 mg/kg (Rattus norvegicus [23]): 11.1%; zone of inhibition at 30 µg/mL (Escherichia coli [24]): 18.8 mm; zone of inhibition at 20 µg/mL (Escherichia coli [25]): 14.5 mm |
